Assay results taken from ChEMBL document CHEMBL1649314, “Experimental murine scedosporiosis: histopathology and azole treatment” (2010).
Values after ≈ are worked out from the molar mass of the structure shown. Active and inactive are the calls of the source. The rule behind the calls is not given here.

Columns and labels:
Scedosporium apiospermum [1] = assay: Antifungal activity against Scedosporium apiospermum CBS 117407 infected in immunosuppressed OF1 mouse assessed as prolonged survival of mouse at 20 mg/kg, po BID administered 24 hrs postinfection for 10 days measured after 20 days; type: functional, organism-based; set-up: dose 20 mg/kg
Summary of the method: (§1)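 Male OF1 mice, groups of 10, immunosuppressed 1 day before infection with cyclophosphamide 200 mg/kg i.p. plus 5-fluorouracil 150 mg/kg i.v. Infected i.v. via tail vein with 1 × 10^4 CFU in 0.2 ml saline. Oral treatment began 24 h post-challenge for 10 days. Mice checked daily for 20 days. Survival by Kaplan-Meier, compared by log rank test.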

Scedosporium boydii [2] = assay: Antifungal activity against Scedosporium boydii FMR 6694 infected in immunosuppressed OF1 mouse assessed as reduction in kidney fungal burden at 20 mg/kg, po BID administered 24 hrs postinfection for 10 days measured after 20 days; type: functional, organism-based; set-up: dose 20 mg/kg
Scedosporium apiospermum [3] = assay: Antifungal activity against Scedosporium apiospermum CBS 117407 infected in immunosuppressed OF1 mouse assessed as reduction in kidney fungal burden at 20 mg/kg, po BID administered 24 hrs postinfection for 10 days measured after 20 days; type: functional, organism-based; set-up: dose 20 mg/kg
Scedosporium apiospermum [4] = assay: Antifungal activity against Scedosporium apiospermum CBS 117407 infected in immunosuppressed OF1 mouse assessed as reduction in brain fungal burden at 40 mg/kg, po BID administered 24 hrs postinfection for 10 days measured after 20 days; type: functional, organism-based; set-up: dose 40 mg/kg
Scedosporium aurantiacum [5] = assay: Antifungal activity against Scedosporium aurantiacum CBS 116910 infected in immunosuppressed OF1 mouse assessed as reduction in brain fungal burden at 40 mg/kg, po BID administered 24 hrs postinfection for 10 days measured after 20 days; type: functional, organism-based; set-up: dose 40 mg/kg
[6] = Antifungal activity against Scedosporium aurantiacum IHEM 15458 infected in immunosuppressed OF1 mouse assessed as prolonged survival of mouse at 10 mg/kg, po BID administered 24 hrs postinfection for 10 days measured after 20 days; type: functional, organism-based; set-up: dose 10 mg/kg; summary of the method: as §1
[7] = Antifungal activity against Scedosporium aurantiacum CBS 116910 infected in immunosuppressed OF1 mouse assessed as prolonged survival of mouse at 20 mg/kg, po BID administered 24 hrs postinfection for 10 days measured after 20 days; type: functional, organism-based; set-up: dose 20 mg/kg; summary of the method: as §1
Scedosporium aurantiacum [8] = assay: Antifungal activity against Scedosporium aurantiacum IHEM 15458 infected in immunosuppressed OF1 mouse assessed as reduction in brain fungal burden at 20 mg/kg, po BID administered 24 hrs postinfection for 10 days measured after 20 days; type: functional, organism-based; set-up: dose 20 mg/kg
Scedosporium boydii [9] = assay: Antifungal activity against Scedosporium boydii FMR 8627 by broth dilution method; type: functional
Scedosporium aurantiacum [10] = assay: Antifungal activity against Scedosporium aurantiacum CBS 116910 infected in immunosuppressed OF1 mouse assessed as reduction in brain fungal burden at 20 mg/kg, po BID administered 24 hrs postinfection for 10 days measured after 20 days; type: functional, organism-based; set-up: dose 20 mg/kg
Scedosporium boydii [11] = assay: Antifungal activity against Scedosporium boydii FMR 8627 infected in immunosuppressed OF1 mouse assessed as reduction in kidney fungal burden at 20 mg/kg, po BID administered 24 hrs postinfection for 10 days measured after 20 days; type: functional, organism-based; set-up: dose 20 mg/kg
Scedosporium aurantiacum [12] = assay: Antifungal activity against Scedosporium aurantiacum IHEM 15458 infected in immunosuppressed OF1 mouse assessed as reduction in kidney fungal burden at 20 mg/kg, po BID administered 24 hrs postinfection for 10 days measured after 20 days; type: functional, organism-based; set-up: dose 20 mg/kg
Scedosporium aurantiacum [13] = assay: Antifungal activity against Scedosporium aurantiacum CBS 116910 infected in immunosuppressed OF1 mouse assessed as reduction in kidney fungal burden at 10 mg/kg, po BID administered 24 hrs postinfection for 10 days measured after 20 days; type: functional, organism-based; set-up: dose 10 mg/kg
Scedosporium boydii [14] = assay: Antifungal activity against Scedosporium boydii FMR 8627 infected in immunosuppressed OF1 mouse assessed as prolonged survival of mouse at 10 mg/kg, po BID administered 24 hrs postinfection for 10 days measured after 20 days; type: functional, organism-based; set-up: dose 10 mg/kg
Summary of the method: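 Male OF1 mice were immunosuppressed 1 day before infection with cyclophosphamide 200 mg/kg i.p. plus 5-fluorouracil 150 mg/kg i.v. They were infected i.v. via a lateral tail vein with 1 × 10^4 CFU/mouse in 0.2 ml saline. Oral dosing was 10 or 20 mg/kg twice daily, or 20 or 40 mg/kg once daily (those mice and controls drank grapefruit juice from day −3). Dosing ran 24 h post-challenge for 10 days; 10 mice/group; observed daily to day 20; Kaplan-Meier with log rank test.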

CC[C@@H]([C@H](C)O)n1ncn(-c2ccc(N3CCN(c4ccc(OC[C@@H]5CO[C@@](Cn6cncn6)(c6ccc(F)cc6F)C5)cc4)CC3)cc2)c1=O [POSACONAZOLE]
Activity (Scedosporium apiospermum [1]): Active | Activity (Scedosporium boydii [2]): inactive | Activity (Scedosporium apiospermum [3]): Active | Activity (Scedosporium apiospermum [4]): Active | Activity (Scedosporium aurantiacum [5]): Active | Activity [6]: Active | Activity [7]: Active | Activity (Scedosporium aurantiacum [8]): Active | MIC (Scedosporium boydii [9]): 1 µg/mL (≈ 1.43 µM) | Activity (Scedosporium aurantiacum [10]): Active | Activity (Scedosporium boydii [11]): Active | Activity (Scedosporium aurantiacum [12]): Active | Activity (Scedosporium aurantiacum [13]): Active | Activity (Scedosporium boydii [14]): Active
